Experimental findings from ChEMBL document CHEMBL1154750 (J Med Chem, 2010) are described below.

Series [1] has as its target Neuraminidase (Influenza A virus (A/Puerto Rico/8/1934(H1N1)), UniProt P03468). The series can be described thus: Inhibition of Influenza Virus A/PR/8/34 neuraminidase chemiluminescence-based enzyme inhibition assay. The gist of the method: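 Chemiluminescent NA assay using NA-Star 1,2-dioxetane sialic acid substrate. Virus culture supernatant was serially 2-fold diluted in NA-Star buffer, and the dilution giving 40:1 signal-to-noise was used. Compound was preincubated with virus for 20 min at 37 C, then substrate (1:500) was added for 30 min at room temperature. Mean of six untreated virus controls set to 100%. IC50 from n = 3 assays, triplicate wells.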

Series [2] addresses T1, Neuraminidase (Influenza A virus, UniProt B4URF0). As to the kind of experiment: Inhibition of Influenza Virus A/Potsdam/15/81 (H1N1) neuraminidase.
Series [3] can be described thus: Cytotoxicity against MDCK cells. The format is cell-based, Canis lupus familiaris. The following applies: dog. The gist of the method: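 Confluent 3-day-old MDCK monolayers in EMEM with 10% FBS were exposed to serial 2-fold dilutions (triplicate) for 72 h at 37 °C, 5% CO2. Cells were fixed and stained with crystal violet-formalin, dye was extracted, and OD was read at 550/630 nm. Viability is given relative to six mock-treated controls. CC50 comes from the mean dose-response curve of two independent assays.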

For series [4], the target named is T1, Neuraminidase. The series can be described thus: Inhibition of Influenza Virus A/Belzig/2/01 (H1N1) neuraminidase. Also noted: species or system Influenza A virus (A/swine/Belzig/2/2001(H1N1)). Summed up:
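Swine H1N1 NA assayed by NA-Star chemiluminescence. Compound was mixed with the diluted virus supernatant (dilution giving 40:1 signal-to-noise) for 20 min at 37 C, then substrate (1:500) was added for 30 min at room temperature. Activity relative to six untreated virus controls; IC50 from one assay, each concentration in triplicate.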

The test system of the next series is Influenza A virus. As to the kind of experiment: Antiviral activity against Influenza A virus (A/Puerto Rico/8/34(H1N1)) in MDCK cells assessed as reduction in plaque number by plaque reduction assay. To be noted: A/Puerto Rico/8/1934(H1N1).
The target of series [5] is T1, Neuraminidase. As to the kind of experiment: Inhibition of Influenza Virus A/Horneburg/IDT7489/08 (H1N1) neuraminidase. The gist of the method: (§1)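 Swine H1N1 isolate NA measured by NA-Star chemiluminescence. The virus supernatant dilution giving 40:1 signal-to-noise was incubated with compound for 20 min at 37 C, then dioxetane sialic acid substrate (1:500) was added for 30 min at room temperature. Six untreated virus controls set to 100%. IC50 from n ≥ 4 assays, triplicate wells.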

Series [6] deals with T1, Neuraminidase. The series can be described thus: Inhibition of Influenza Virus A/Brest/IDT7490/08 (H1N1) neuraminidase. The gist of the method:
as §1

Sequence of Neuraminidase (Influenza A virus (A/Puerto Rico/8/1934(H1N1)), UniProt P03468) (P03468 whole entry): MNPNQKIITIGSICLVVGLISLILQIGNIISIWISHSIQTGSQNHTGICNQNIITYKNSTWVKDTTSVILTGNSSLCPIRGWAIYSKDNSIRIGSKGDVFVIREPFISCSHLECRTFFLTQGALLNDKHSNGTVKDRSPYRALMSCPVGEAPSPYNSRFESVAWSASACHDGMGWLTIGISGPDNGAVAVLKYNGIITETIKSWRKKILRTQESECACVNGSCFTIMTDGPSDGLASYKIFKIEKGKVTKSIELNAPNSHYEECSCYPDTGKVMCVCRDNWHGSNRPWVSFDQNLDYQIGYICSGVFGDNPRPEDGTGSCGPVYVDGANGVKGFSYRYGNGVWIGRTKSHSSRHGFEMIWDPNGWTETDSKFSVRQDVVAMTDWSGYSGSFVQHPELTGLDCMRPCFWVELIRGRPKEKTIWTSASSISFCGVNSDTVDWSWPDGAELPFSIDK
T1 sequence (B4URF0 whole entry): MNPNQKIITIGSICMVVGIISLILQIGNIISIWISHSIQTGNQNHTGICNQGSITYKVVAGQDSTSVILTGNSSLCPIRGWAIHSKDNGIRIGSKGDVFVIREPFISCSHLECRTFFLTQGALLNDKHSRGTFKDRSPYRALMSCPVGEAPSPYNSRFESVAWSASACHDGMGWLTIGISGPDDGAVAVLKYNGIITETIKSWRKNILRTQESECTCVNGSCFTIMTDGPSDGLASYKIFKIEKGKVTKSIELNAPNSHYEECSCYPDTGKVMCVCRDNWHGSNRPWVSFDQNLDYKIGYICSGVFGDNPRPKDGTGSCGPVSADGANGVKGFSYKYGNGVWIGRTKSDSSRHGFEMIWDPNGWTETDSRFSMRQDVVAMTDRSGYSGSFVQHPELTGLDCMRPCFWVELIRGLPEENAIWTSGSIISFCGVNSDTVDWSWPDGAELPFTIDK

For the compound `CC(C)=CCC/C(C)=C/CC/C(C)=C/CO` [FARNESOL], the IC50 in series [1] stood at 81.4 µM.

As for `O=C(CCc1ccccc1)C[C@@H]1C[C@@H](c2ccccc2)c2c(cc(/C=C/c3ccccc3)oc2=O)O1` [KATSUMADAIN A], the IC50 in series [1] stood at 1.05 µM; on Neuraminidase [2], 0.00073 µM; against Neuraminidase [4] it was 0.00059 µM; in the series with Influenza A virus, 11.8 µM; against Neuraminidase [5], 0.00111 µM; on Neuraminidase [6] it was 0.00164 µM. This compound yielded a CC50 in series [3] of 66.9 µM.

`O[C@@H](CC/C=C/c1ccccc1)CCc1ccccc1` gave an IC50 in series [1] of 4.13 µM.

On to `O=C(/C=C(O)\C=C\c1ccccc1)CCc1ccccc1`, for which, in series [1], it took 4.67 µM to reach half-maximal inhibition (IC50).

In the case of `O[C@@H](CCc1ccccc1)C[C@H](O)/C=C/c1ccccc1`, the IC50 in series [1] worked out at 29.8 µM.

For the compound `O=C(/C=C/C=C/c1ccccc1)CCc1ccccc1`, 6.1 µM corresponded to half-maximal inhibition in series [1] (IC50).
